Tests used:
Mus musculus [1] = experiment: Effect on protein synthesis in tumor of CD-1 mouse allografted with mouse S180A cells assessed as [14C]-leucine incorporation at 80 mg/kg, ip pretreated for 3 hrs followed by radiotracer-addition measured after 1 hr relative to control; type: functional; details: route intraperitoneal
Summary of the method: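 Mice bearing 6-day Sarcoma 180 ascites implants received a single ip dose of 80 mg/kg. At the stated pretreatment time they were given ip tracer: 200 μg thymidine-3H, 200 μg uridine-3H or 125 μg DL-leucine-14C. After 1 h of incorporation, specific radioactivity of DNA, RNA or protein was read as % of control incorporation.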

Mus musculus [2] = experiment: Toxicity in CD-1 mouse allografted with mouse S180A cells assessed as change in body weight at 40 mg/kg administered qd for 6 days (reference value: 23.2%); type: organism-based; parameters: dose 40 mg/kg; details: in vivo, 144 h
Mus musculus [3] = experiment: Toxicity in C3H mouse allografted with mouse Hepa129 cells assessed as change in body weight at 20 mg/kg administered qd for 6 days (reference value: 13.5%); type: organism-based; parameters: dose 20 mg/kg; details: in vivo, 144 h
Summary of the method: (§1)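 Ascitic tumors were transplanted from a donor mouse bearing a 7-day tumor. Daily doses were given for six consecutive days. Percentage body-weight change from onset to termination of therapy served as the index of drug toxicity.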

Mus musculus [4] = experiment: Toxicity in CD-1 mouse allografted with mouse S180A cells assessed as change in body weight at maximum effective dose administered qd for 6 days (reference value: 23.2%); type: organism-based; details: 144 h
Mus musculus [5] = experiment: Toxicity in BDF1 mouse allografted with mouse L1210 cells assessed as change in body weight at 40 mg/kg administered qd for 6 days (reference value: 13.6%); type: organism-based; parameters: dose 40 mg/kg; details: in vivo, 144 h; summary of the method: as §1

In the case of Cc1ccc(S(=O)(=O)N/N=C/c2cccc[n+]2[O-])cc1, the Activity (Mus musculus [1]) is reported as 70%, the Activity (Mus musculus [2]) is reported as -3.1% and the Activity (Mus musculus [3]) is reported as 11%. The Activity (Mus musculus [4]) was -8% and the Activity (Mus musculus [5]) was 2.8%.
